# Measurements reported in ChEMBL document CHEMBL1123614, “Effects of [(N-alkyl-1,3-dioxo-1H,3H-isoindolin-5-yl)oxy]alkanoic acids, [(N-alkyl-1-oxo-1H,3H-isoindolin-5-yl)oxy]butanoic acids, and related derivatives on chloride influx in primary astroglial cultures” (J Med Chem, 1987).
# Key:
# Assay type in all cases: functional, organism-based
# Rattus norvegicus [1] = species on record: Rattus norvegicus; assay: Reduction of Astrocyte intracellular chloride concentration at 0.1 mM.
# Procedure, shortened: (§1)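 Primary rat astrocyte cultures (1–4-day-old Sprague-Dawley pups, oligodendrocytes not removed, >90% astrocytes) grown 3–5 weeks in serum BME. Cells equilibrated 60 min at 37 °C in chloride-HCO3 Hepes medium. Cells washed with ice-cold 0.32 M sucrose. Counts, minus time-0 background, normalized to Lowry protein. Reported as % of vehicle control ± SD, n = 4.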
# Rattus norvegicus [2] = species on record: Rattus norvegicus; assay: Reduction of Astrocyte intracellular chloride concentration at 0.05 mM.; procedure, shortened: as §1
# Rattus norvegicus [3] = species on record: Rattus norvegicus; assay: Reduction of Astrocyte intracellular chloride concentration at 1 mM.; procedure, shortened: as §1
# Rattus norvegicus [4] = species on record: Rattus norvegicus; assay: Reduction of Astrocyte intracellular chloride concentration at 0.05 mM; No data.; procedure, shortened: as §1
# Rattus norvegicus [5] = species on record: Rattus norvegicus; assay: Reduction of Astrocyte intracellular chloride concentration at 0.01 mM.; procedure, shortened: as §1
# [6] = 0.5 mM, in the assay text read “0.5 mM” for “0.05 mM”
SMILES,Concentration (Rattus norvegicus [1]) [%],Concentration (Rattus norvegicus [2]; 0.05 mM) [%],other results
CCCCN1C(=O)c2cc(Cl)c(OCCCC(=O)O)cc2C1=O,95,,Concentration (Rattus norvegicus [2]; [6]): 81%
CCN1Cc2cc(OCCCC(=O)O)ccc2C1=O,67,,Concentration (Rattus norvegicus [3]): 57%; Concentration (Rattus norvegicus [4]): 93%; Concentration (Rattus norvegicus [2]; [6]): 67%; Concentration (Rattus norvegicus [5]): 109%
O=C(O)CCCOc1ccc2c(c1Cl)C(=O)N(C1CCCC1)C2=O,107,,
O=C(O)COc1ccc2c(c1)C(=O)N(C1CCCCC1)C2=O,94,87,
CN1C(=O)c2ccc(OCCCC(=O)O)cc2C1=O,90,118,
O=C(O)CCCOc1cc2c(cc1Cl)C(=O)N(C1CCCC1)C2=O,111,,
CCCN1C(=O)c2ccc(OCCCC(=O)O)cc2C1=O,67,80,
NS(=O)(=O)c1cc(C(=O)O)c(NCc2ccco2)cc1Cl,79,,Concentration (Rattus norvegicus [3]): 21%
CCCN1C(=O)c2ccc(OCC(=O)O)cc2C1=O,103,110,
CCCCCN1C(=O)c2ccc(OCCCC(=O)O)cc2C1=O,85,77,
CCCCN1C(=O)c2cc(OCCCC(=O)O)c(Cl)c(Cl)c2C1=O,86,,Concentration (Rattus norvegicus [2]; [6]): 74%
O=C(O)CCCOc1ccc2c(c1)C(=O)NC2=O,93,88,
O=C(O)CCCOc1cc2c(cc1Cl)C(=O)N(C1CCCC1)C2,115,,
O=C(O)CCCOc1ccc2c(c1)C(=O)N(C1CCCC1)C2=O,101,,
CCN1C(=O)c2cc(OCCCC(=O)O)c(Cl)c(Cl)c2C1=O,103,,Concentration (Rattus norvegicus [2]; [6]): 83%
CN1Cc2cc(OCCCC(=O)O)ccc2C1=O,84,,
O=C(O)CCCOc1ccc2c(c1)C(=O)N(C1CCCCC1)C2=O,105,,

SMILES,Concentration (Rattus norvegicus [1]) [%],Concentration (Rattus norvegicus [2]; 0.05 mM) [%],other results
C=C(CC)C(=O)c1ccc(OCC(=O)O)c(Cl)c1Cl,78,,
O=C(O)CCCOc1ccc(C(=O)NC2CCCC2)c(Cl)c1Cl,93,78,
CCCCCCN1C(=O)c2ccc(OCCCC(=O)O)cc2C1=O,109,,Concentration (Rattus norvegicus [2]; [6]): 118%
CCCN1C(=O)c2cc(OCCCC(=O)O)c(Cl)c(Cl)c2C1=O,74,,Concentration (Rattus norvegicus [2]; [6]): 89%
CCCCN1C(=O)c2ccc(OCCCC(=O)O)cc2C1=O,88,69,
CCN1C(=O)c2ccc(OCCCC(=O)O)cc2C1=O,104,76,
CN1C(=O)c2cc(OCCCC(=O)O)c(Cl)c(Cl)c2C1=O,91,,
CCCCN1Cc2cc(OCCCC(=O)O)ccc2C1=O,97,76,
O=C(O)CCCOc1c(Cl)cc2c(c1Cl)C(=O)N(C1CCCC1)C2=O,94,,
O=C(O)CCCOc1ccc2c(c1)C(=O)N(CCCCO)C2=O,106,101,
O=C(O)CCCOc1ccc(C(=O)NC2CCCC2)cc1Cl,83,,
O=C(O)CCCOc1ccc2c(c1)C(=O)N(CCCO)C2=O,75,83,
CN(C(=O)c1ccc(OCCCC(=O)O)c(Cl)c1Cl)C1CCCC1,79,,
CCCN1Cc2cc(OCCCC(=O)O)ccc2C1=O,98,76,
O=C(O)COc1ccc2c(c1)C(=O)N(C1CCCC1)C2=O,91,92,
O=C(O)CCCOc1ccc(C(=O)NC2CCCC2)cc1Br,74,,
O=C(O)CCCOc1cc2c(c(Cl)c1Cl)C(=O)N(C1CCCC1)C2=O,97,,
